Test results published in PMC9089348 (ACS Omega, 2022).

What was measured:
Type in all cases: cell-based
[1] = biological target: CaV1.2 LTCCs expressed in HEK293 cells (Homo sapiens, UniProt Q13936); assay: Automated planar whole-cell patch-clamp recording, CaV1.2
Summary of the method: (§1)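 HEK293 lines stably expressing the channel plus Kir2.1, grown in DMEM/10% FBS at 37 °C, 5% CO2, moved to 28 °C the day before. Automated whole-cell recording at room temperature; bath (mM) 120 NaCl, 20 CsCl, 10 BaCl2, pH 7.4; CsF-based internal. Current read at 0 mV, 250 ms into step from −60 mV, before and after compound or vehicle; only CdCl2 (5 mM)-sensitive current analysed, no leak subtraction.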

[2] = biological target: CaV1.2 L-type calcium channel (Homo sapiens, UniProt Q13936); assay: as above; details: pH 7.4
Summary of the method: as §1

[3] = biological target: CaV1.3 LTCCs expressed in HEK293 cells (Rattus norvegicus, UniProt P27732); assay: Automated planar whole-cell patch-clamp recording, CaV1.3; details: HEK293, read-out: % Inhibition (10 μM) CaV1.3
Summary of the method: as §1

Chain of CaV1.3 LTCCs expressed in HEK293 cells (P27732 whole entry): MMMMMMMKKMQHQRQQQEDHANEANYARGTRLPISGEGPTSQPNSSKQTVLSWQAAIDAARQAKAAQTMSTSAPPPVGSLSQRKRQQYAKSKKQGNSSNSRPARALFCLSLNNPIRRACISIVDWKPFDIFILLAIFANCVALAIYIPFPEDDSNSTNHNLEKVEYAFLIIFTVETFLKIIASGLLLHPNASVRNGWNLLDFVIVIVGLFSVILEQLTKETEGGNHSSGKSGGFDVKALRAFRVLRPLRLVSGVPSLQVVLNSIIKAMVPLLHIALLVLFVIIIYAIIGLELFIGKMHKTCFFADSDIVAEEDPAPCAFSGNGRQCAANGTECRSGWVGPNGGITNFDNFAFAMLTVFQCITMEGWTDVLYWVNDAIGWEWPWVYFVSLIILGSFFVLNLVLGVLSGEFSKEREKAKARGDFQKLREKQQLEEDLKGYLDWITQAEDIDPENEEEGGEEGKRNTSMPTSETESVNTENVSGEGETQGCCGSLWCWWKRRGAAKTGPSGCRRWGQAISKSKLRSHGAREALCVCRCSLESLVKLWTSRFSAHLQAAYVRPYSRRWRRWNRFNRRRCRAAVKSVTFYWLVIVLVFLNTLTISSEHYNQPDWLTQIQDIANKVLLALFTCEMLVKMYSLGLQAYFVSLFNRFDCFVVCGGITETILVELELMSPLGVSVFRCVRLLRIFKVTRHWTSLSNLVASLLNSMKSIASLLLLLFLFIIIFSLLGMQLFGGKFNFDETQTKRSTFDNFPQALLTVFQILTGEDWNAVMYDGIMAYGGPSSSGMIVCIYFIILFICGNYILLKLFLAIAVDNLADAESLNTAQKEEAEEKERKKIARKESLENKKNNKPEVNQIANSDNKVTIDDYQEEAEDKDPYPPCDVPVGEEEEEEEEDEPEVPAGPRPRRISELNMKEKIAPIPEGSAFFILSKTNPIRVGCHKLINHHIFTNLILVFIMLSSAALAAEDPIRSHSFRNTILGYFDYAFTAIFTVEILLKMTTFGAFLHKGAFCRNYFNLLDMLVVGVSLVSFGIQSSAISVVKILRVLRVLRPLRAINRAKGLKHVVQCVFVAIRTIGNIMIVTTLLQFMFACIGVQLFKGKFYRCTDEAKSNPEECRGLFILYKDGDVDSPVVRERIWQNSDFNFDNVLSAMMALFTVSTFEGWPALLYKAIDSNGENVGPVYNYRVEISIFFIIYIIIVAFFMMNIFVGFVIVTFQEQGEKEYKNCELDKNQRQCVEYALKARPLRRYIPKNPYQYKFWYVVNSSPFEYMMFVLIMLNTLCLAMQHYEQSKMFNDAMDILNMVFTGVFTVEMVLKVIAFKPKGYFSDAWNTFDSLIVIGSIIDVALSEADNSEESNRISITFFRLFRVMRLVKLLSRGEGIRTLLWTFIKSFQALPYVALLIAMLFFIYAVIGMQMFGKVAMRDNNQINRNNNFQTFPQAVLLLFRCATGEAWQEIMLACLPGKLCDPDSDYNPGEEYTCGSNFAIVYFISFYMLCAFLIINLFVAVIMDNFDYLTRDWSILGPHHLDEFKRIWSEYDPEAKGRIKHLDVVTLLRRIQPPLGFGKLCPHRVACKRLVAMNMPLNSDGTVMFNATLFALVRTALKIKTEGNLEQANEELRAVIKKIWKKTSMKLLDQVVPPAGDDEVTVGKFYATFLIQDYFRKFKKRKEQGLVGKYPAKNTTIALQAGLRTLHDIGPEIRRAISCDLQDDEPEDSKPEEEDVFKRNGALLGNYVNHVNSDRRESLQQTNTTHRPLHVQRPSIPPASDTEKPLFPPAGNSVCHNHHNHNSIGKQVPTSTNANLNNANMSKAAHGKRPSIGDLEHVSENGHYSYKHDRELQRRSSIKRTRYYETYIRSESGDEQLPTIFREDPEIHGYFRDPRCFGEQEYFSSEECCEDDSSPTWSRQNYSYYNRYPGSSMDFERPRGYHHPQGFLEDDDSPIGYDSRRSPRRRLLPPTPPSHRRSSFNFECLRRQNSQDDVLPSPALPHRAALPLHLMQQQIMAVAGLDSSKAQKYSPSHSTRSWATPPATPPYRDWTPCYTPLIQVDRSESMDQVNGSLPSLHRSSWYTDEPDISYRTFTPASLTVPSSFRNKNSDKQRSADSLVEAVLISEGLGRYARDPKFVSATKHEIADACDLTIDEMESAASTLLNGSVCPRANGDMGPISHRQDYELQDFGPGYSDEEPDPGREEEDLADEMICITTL
Chain of CaV1.3 LTCCs expressed in HEK293 cells (P54287 whole entry partner): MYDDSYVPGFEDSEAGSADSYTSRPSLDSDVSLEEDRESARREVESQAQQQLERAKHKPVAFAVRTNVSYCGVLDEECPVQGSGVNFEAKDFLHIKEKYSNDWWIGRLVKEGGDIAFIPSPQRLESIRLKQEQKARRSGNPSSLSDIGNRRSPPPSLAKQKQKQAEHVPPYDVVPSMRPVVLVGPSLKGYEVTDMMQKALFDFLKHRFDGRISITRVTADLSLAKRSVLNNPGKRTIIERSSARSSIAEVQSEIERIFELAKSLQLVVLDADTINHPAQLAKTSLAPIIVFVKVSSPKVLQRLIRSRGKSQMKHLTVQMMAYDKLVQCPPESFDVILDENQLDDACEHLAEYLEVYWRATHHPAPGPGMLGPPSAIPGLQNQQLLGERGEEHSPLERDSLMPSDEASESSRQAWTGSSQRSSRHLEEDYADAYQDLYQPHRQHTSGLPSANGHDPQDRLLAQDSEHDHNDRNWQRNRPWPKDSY
Chain of CaV1.3 LTCCs expressed in HEK293 cells (P54290 25-1091 partner): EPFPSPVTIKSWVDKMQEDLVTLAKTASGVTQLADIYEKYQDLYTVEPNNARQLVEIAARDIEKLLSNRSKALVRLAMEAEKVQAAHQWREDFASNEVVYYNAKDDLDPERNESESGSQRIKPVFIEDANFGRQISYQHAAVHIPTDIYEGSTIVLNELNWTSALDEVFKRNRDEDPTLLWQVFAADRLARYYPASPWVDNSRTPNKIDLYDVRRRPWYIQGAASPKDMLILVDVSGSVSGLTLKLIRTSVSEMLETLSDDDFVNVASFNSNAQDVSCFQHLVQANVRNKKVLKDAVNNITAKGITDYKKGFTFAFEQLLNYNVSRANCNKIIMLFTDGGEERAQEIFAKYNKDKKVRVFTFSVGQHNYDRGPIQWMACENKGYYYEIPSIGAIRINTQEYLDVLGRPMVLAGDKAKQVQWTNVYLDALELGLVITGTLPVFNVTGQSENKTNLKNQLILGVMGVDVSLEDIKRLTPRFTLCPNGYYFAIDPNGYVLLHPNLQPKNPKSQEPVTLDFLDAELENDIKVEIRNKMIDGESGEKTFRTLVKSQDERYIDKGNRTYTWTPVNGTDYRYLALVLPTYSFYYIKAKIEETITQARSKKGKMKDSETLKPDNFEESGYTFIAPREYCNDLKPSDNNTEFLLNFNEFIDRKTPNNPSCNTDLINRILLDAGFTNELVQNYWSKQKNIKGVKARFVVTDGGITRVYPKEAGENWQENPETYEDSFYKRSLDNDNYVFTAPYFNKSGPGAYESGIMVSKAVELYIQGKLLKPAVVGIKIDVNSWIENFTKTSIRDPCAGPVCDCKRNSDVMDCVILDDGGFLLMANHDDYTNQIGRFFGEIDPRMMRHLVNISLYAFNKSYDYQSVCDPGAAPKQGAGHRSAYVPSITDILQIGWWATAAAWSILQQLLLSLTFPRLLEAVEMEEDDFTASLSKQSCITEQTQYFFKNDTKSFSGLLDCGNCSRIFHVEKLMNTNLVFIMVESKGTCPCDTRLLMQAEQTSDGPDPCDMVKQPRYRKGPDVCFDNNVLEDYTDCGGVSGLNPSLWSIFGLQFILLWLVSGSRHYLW

Row | Structure (SMILES) | IC50 [1] [µM] | inhibition at 10 µM [2] [%] | inhibition at 10 µM [3] [%]
1 | O=C1C(c2cccc([N+](=O)[O-])c2)C(=O)N(C2CCCC2)C(=O)N1CCCCc1cccc(Cl)c1 (centres unmarked) [14a, 1-(4-(3-Chlorophenyl)butyl)-3-cyclopentyl-5-(3-nitrophenyl)pyrimidine-2,4,6(1H,3H,5H)-trione] | 3.72 | 72.7 | 76.9
2 | O=C1C(c2cccc(C(F)(F)F)c2)C(=O)N(CCc2cccc(Cl)c2)C(=O)N1CCCc1ccc(Cl)cc1 (centres unmarked) [14b, 1-(3-Chlorophenethyl)-3-(3-(4-chlorophenyl)propyl)-5-(3-(trifluoromethyl)phenyl)pyrimidine-2,4,6(1H,3H,5H)-trione] | – | 98.8 | 95.6
3 | O=C1C(c2cccc(C(F)(F)F)c2)C(=O)N(CCc2cccc(Cl)c2)C(=O)N1CCCc1cccc(Cl)c1 (centres unmarked) [14c, 1-(3-Chlorophenethyl)-3-(3-(3-chlorophenyl)propyl)-5-(3-(trifluoromethyl)phenyl)pyrimidine-2,4,6(1H,3H,5H)-trione] | – | 99.2 | 97.3
4 | O=C1C(c2cccc(C(F)(F)F)c2)C(=O)N(CCc2cccc(Cl)c2)C(=O)N1CCCc1ccc(C(F)(F)F)cc1 (centres unmarked) [14d, 1-(3-Chlorophenethyl)-5-(3-(trifluoromethyl)phenyl)-3-(3-(4-(trifluoromethyl)phenyl)propyl)pyrimidine-2,4,6(1H,3H,5H)-trione] | 4.53 | 81.2 | 93.1
5 | O=C1C(c2cccc(C(F)(F)F)c2)C(=O)N(CCc2cccc(Cl)c2)C(=O)N1CCCCc1ccc(Cl)cc1 (centres unmarked) [14e, 1-(3-Chlorophenethyl)-3-(4-(4-chlorophenyl)butyl)-5-(3-(trifluoromethyl)phenyl)pyrimidine-2,4,6(1H,3H,5H)-trione] | 2.41 | 96.1 | 93.8
6 | O=C1C(c2cccc(C(F)(F)F)c2)C(=O)N(CCc2cccc(Cl)c2)C(=O)N1CCCCc1cccc(Cl)c1 (centres unmarked) [14f, 1-(3-Chlorophenethyl)-3-(4-(3-chlorophenyl)butyl)-5-(3-(trifluoromethyl)phenyl) pyrimidine-2,4,6(1H,3H,5H)-trione] | – | 100 | 79.8
7 | O=C1C(c2cccc(C(F)(F)F)c2)C(=O)N(CCc2cccc(Cl)c2)C(=O)N1CCCCc1ccc(C(F)(F)F)cc1 (centres unmarked) [14g, 1-(3-Chlorophenethyl)-5-(3-(trifluoromethyl)phenyl)-3-(4-(4-(trifluoromethyl)phenyl)butyl)pyrimidine-2,4,6(1H,3H,5H)-trione] | – | 88.2 | 82.8
